Active and inactive are the calls of the source. The rule behind the calls is not given here.
Columns and labels:
Huh-7 [1] = experiment: Induction of apoptosis in human HuH7 cells assessed as cleavage of PARP protein at IC50 after 72 hrs by Western blot analysis; type: functional, cell-based
Summary of the method: (§1)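 Cells plated in 100 mm dishes. […] Western blot probed with anti-PARP to detect cleaved PARP, with β-actin as loading control.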

[2] = Cytotoxicity against human HuH7 cells assessed as inhibition of cell proliferation after 72 hrs by sulforhodamine B assay; type: functional, cell-based, Huh-7
Summary of the method: (§2)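 Liver cancer cells grown in DMEM or RPMI with 10% FCS, 2 mM L-glutamine and penicillin/streptomycin at 37°C, 5% CO2. Plated at 1000-3000 cells per well for 24 h, then exposed to 2.5–40 µM for 72 h. Cells TCA-fixed, stained with 0.4% sulforhodamine B in 1% acetic acid, dye solubilized in 10 mM Tris base, absorbance read at 515 nm. Normalized to DMSO, triplicate.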

[3] = Selectivity index, ratio of CC50 for human Huh7.5 cells to EC50 for HCV genotype 1b infected in Huh7/Rep-Feo1b cells; parameters: species or system Huh-7
Summary of the method: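 Selectivity index taken as the ratio of CC50 (MTS assay, parental Huh7.5 cells) to EC50 (dose-response curves at 8-10 concentrations, Huh7/Rep-Feo1b luciferase replicon, 42 h treatment).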

Huh-7 [4] = experiment: Induction of apoptosis in human HuH7 cells assessed as nuclear condensation at IC50 after 72 hrs by hoechst 33258 staining based fluorescence microscopy; type: functional, cell-based
[5] = Cytotoxicity against human FOCUS cells assessed as inhibition of cell proliferation after 72 hrs by sulforhodamine B assay; type: functional, cell-based; summary of the method: as §2
Hepatitis C virus [6] = experiment: Antiviral activity against HCV genotype 1b infected in Huh7/Rep-Feo1b cells assessed as inhibition of viral replication after 42 hrs by MTS assay; type: functional, organism-based, Hepacivirus hominis; conditions: Huh-7, 42 h
Summary of the method: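 Huh7/Rep-Feo1b replicon reporter cells kept in DMEM with 10% fetal calf serum and 0.5 mg/mL G418 at 37°C, 5% CO2. Cells seeded at 1x10^4 per well, dosed 8 h later and incubated 42 h with DMSO as control. Luciferase signal read relative to DMSO. EC50 derived from dose-response curves at 8-10 concentrations, mean of three independent experiments with standard deviation.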

[7] = Cytotoxicity against human SNU475 cells assessed as inhibition of cell proliferation after 72 hrs by sulforhodamine B assay; type: functional, cell-based, SNU-475; summary of the method: as §2
Hepatitis C virus [8] = experiment: Antiviral activity against HCV genotype 1b infected in Huh7/Rep-Feo1b cells assessed as inhibition of viral replication at 50 uM after 42 hrs by MTS assay relative to control; type: functional, Hepacivirus hominis; conditions: Huh-7, 42 h
Summary of the method: (§3)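 Replicon reporter cells (Huh7/Rep-Feo1b or Huh7.5-FGR-JC1-Rluc2A) grown in DMEM with 10% fetal calf serum and 0.5 mg/mL G418 at 37°C, 5% CO2. Seeded at 1x10^4 per well, compound added 8 h after seeding at 50 µM for 42 h. Luciferase signal expressed relative to equivalent DMSO-treated controls. Average of three independent experiments.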

Hepatitis C virus [9] = experiment: Antiviral activity against HCV genotype 2a infected in Huh7.5 FGR-JC1-Rluc2A cells assessed as inhibition of viral replication at 50 uM after 42 hrs by MTS assay relative to control; type: functional; conditions: Hepacivirus hominis, Huh7.5, 42 h, in the assay text read “Renilla luciferase reporter assay” for “MTS assay”; summary of the method: as §3
Hepacivirus hominis = experiment: Inhibition of HCV NS5B RNA dependent RNA polymerase using UTP/[alpha-32P]UTP as substrate at 50 uM after 1 hr by liquid scintillation counter analysis
[10] = Cytotoxicity against human Huh7.5 cells assessed as cell viability after 42 hrs by MTS assay; type: cell-based, Huh-7
Summary of the method: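 CC50 measured in parental Huh7.5 cells using the colorimetric MTS assay, with equal amounts of DMSO as control. Mean of three independent experiments with standard deviation.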

Huh-7 [11] = experiment: Induction of apoptosis in human HuH7 cells assessed as DNA fragmentation at IC50 after 72 hrs by hoechst 33258 staining based fluorescence microscopy; type: functional, cell-based
HepG2 = experiment: Cytotoxicity against human HepG2 cells assessed as inhibition of cell proliferation after 72 hrs by sulforhodamine B assay; type: functional, cell-based; summary of the method: as §2
[12] = Cytotoxicity against human Mahlavu cells assessed as inhibition of cell proliferation after 72 hrs by sulforhodamine B assay; type: functional, cell-based; summary of the method: as §2
Mahlavu = experiment: Induction of apoptosis in human Mahlavu cells assessed as cleavage of PARP protein at IC50 after 72 hrs by Western blot analysis; type: functional, cell-based; summary of the method: as §1
[13] = Cell cycle arrest in human Mahlavu cells assessed as accumulation at subG1/G0 phase at IC50 after 72 hrs by propidium iodide staining-based Muse cell cycle analyzer; type: functional
[14] = Cytotoxicity against human Hep3B cells assessed as inhibition of cell proliferation after 72 hrs by sulforhodamine B assay; type: functional, cell-based, Hep 3B2; summary of the method: as §2

SMILES: O=C(N/N=C/c1ccccn1)c1cc(-c2ccc(F)cc2F)ccc1O
- Activity (Huh-7 [1]): inactive
- IC50 ([2]; Homo sapiens, Huh-7, 72 h, read-out: IC50): 10 µM
- Ratio CC50/EC50 [3]: >25.6
- Activity (Huh-7 [4]): Active
- IC50 [5]: 9.29 µM
- EC50 (Hepatitis C virus [6]): 3.9 µM
- IC50 ([7]; Homo sapiens, SNU-475, 72 h, read-out: IC50): 8.33 µM
- inhibition at 50 µM (Hepatitis C virus [8]): 79%
- inhibition at 50 µM (Hepatitis C virus [9]): 90%
- inhibition (Hepacivirus hominis): inactive
- CC50 at 42 h [10]: > 100 µM
- Activity (Huh-7 [11]): Active
- IC50 (HepG2; Homo sapiens, HepG2, 72 h, read-out: IC50): 10.3 µM
- IC50 [12]: 4.74 µM
- Activity (Mahlavu): Active
- Activity [13]: Active
- IC50 ([14]; Homo sapiens, Hep3B, 72 h, read-out: IC50): 16.2 µM

SMILES: O=C(N/N=C/c1c(Cl)cccc1Cl)c1cc(-c2ccc(F)cc2F)ccc1O
- inhibition at 50 µM (Hepatitis C virus [8]): 72%
- inhibition at 50 µM (Hepatitis C virus [9]): 96%
- inhibition (Hepacivirus hominis): inactive
- CC50 at 42 h [10]: < 50 µM

SMILES: O=C(N/N=C/c1cccc(Br)c1)c1cc(-c2ccc(F)cc2F)ccc1O
- inhibition at 50 µM (Hepatitis C virus [8]): 81%
- inhibition at 50 µM (Hepatitis C virus [9]): 92%
- inhibition (Hepacivirus hominis): 9%
- CC50 at 42 h [10]: < 50 µM

SMILES: Cc1ccc(/C=N/NC(=O)c2cc(-c3ccc(F)cc3F)ccc2O)s1
- inhibition at 50 µM (Hepatitis C virus [8]): 64%
- inhibition at 50 µM (Hepatitis C virus [9]): 95%
- inhibition (Hepacivirus hominis): 8%
- CC50 at 42 h [10]: > 50 µM

SMILES: O=C(N/N=C/c1cccc(Oc2ccccc2)c1)c1cc(-c2ccc(F)cc2F)ccc1O
- inhibition at 50 µM (Hepatitis C virus [8]): 92%
- inhibition at 50 µM (Hepatitis C virus [9]): 99%
- inhibition (Hepacivirus hominis): 14%
- CC50 at 42 h [10]: < 50 µM

SMILES: O=C(N/N=C/c1ccncc1)c1cc(-c2ccc(F)cc2F)ccc1O
- inhibition at 50 µM (Hepatitis C virus [8]): 33%
- inhibition at 50 µM (Hepatitis C virus [9]): 23%
- inhibition (Hepacivirus hominis): 7%
- CC50 at 42 h [10]: > 50 µM

SMILES: O=C(N/N=C/c1cccnc1)c1cc(-c2ccc(F)cc2F)ccc1O
- Ratio CC50/EC50 [3]: >24.7
- EC50 (Hepatitis C virus [6]): 8.1 µM
- inhibition at 50 µM (Hepatitis C virus [8]): 83%
- inhibition at 50 µM (Hepatitis C virus [9]): 88%
- inhibition (Hepacivirus hominis): 8%
- CC50 at 42 h [10]: > 200 µM

SMILES: CCc1ccc(/C=N/NC(=O)c2cc(-c3ccc(F)cc3F)ccc2O)s1
- inhibition at 50 µM (Hepatitis C virus [8]): 65%
- inhibition at 50 µM (Hepatitis C virus [9]): 96%
- inhibition (Hepacivirus hominis): inactive
- CC50 at 42 h [10]: > 50 µM

SMILES: O=C(N/N=C/c1ccc2c(c1)OC(F)(F)O2)c1cc(-c2ccc(F)cc2F)ccc1O
- inhibition at 50 µM (Hepatitis C virus [8]): 65%
- inhibition at 50 µM (Hepatitis C virus [9]): 95%
- inhibition (Hepacivirus hominis): inactive
- CC50 at 42 h [10]: < 50 µM

SMILES: O=C(N/N=C/c1c(F)cccc1F)c1cc(-c2ccc(F)cc2F)ccc1O
- inhibition at 50 µM (Hepatitis C virus [8]): 69%
- inhibition at 50 µM (Hepatitis C virus [9]): 72%
- inhibition (Hepacivirus hominis): inactive
- CC50 at 42 h [10]: > 100 µM

SMILES: O=C(N/N=C/c1cccc(C(F)(F)F)c1)c1cc(-c2ccc(F)cc2F)ccc1O
- inhibition at 50 µM (Hepatitis C virus [8]): 87%
- inhibition at 50 µM (Hepatitis C virus [9]): 99%
- inhibition (Hepacivirus hominis): 18%
- CC50 at 42 h [10]: < 50 µM

SMILES: O=C(N/N=C/c1ccc2ccccc2c1)c1cc(-c2ccc(F)cc2F)ccc1O
- inhibition at 50 µM (Hepatitis C virus [8]): 65%
- inhibition at 50 µM (Hepatitis C virus [9]): 58%
- inhibition (Hepacivirus hominis): inactive
- CC50 at 42 h [10]: > 100 µM

SMILES: O=C(N/N=C/c1c(F)cccc1Cl)c1cc(-c2ccc(F)cc2F)ccc1O
- Ratio CC50/EC50 [3]: >12.8
- EC50 (Hepatitis C virus [6]): 3.9 µM
- inhibition at 50 µM (Hepatitis C virus [8]): 83%
- inhibition at 50 µM (Hepatitis C virus [9]): 74%
- inhibition (Hepacivirus hominis): 11%
- CC50 at 42 h [10]: > 50 µM

SMILES: O=C(N/N=C/c1ccc(Cl)c(Cl)c1)c1cc(-c2ccc(F)cc2F)ccc1O
- inhibition at 50 µM (Hepatitis C virus [8]): 66%
- inhibition at 50 µM (Hepatitis C virus [9]): 95%
- inhibition (Hepacivirus hominis): inactive
- CC50 at 42 h [10]: < 50 µM

SMILES: O=C(N/N=C/c1cccs1)c1cc(-c2ccc(F)cc2F)ccc1O
- Ratio CC50/EC50 [3]: >3.2
- EC50 (Hepatitis C virus [6]): 15.6 µM
- inhibition at 50 µM (Hepatitis C virus [8]): 91%
- inhibition at 50 µM (Hepatitis C virus [9]): 98%
- inhibition (Hepacivirus hominis): 17%
- CC50 at 42 h [10]: > 50 µM

SMILES: O=C(N/N=C/c1cccc2ccccc12)c1cc(-c2ccc(F)cc2F)ccc1O
- Ratio CC50/EC50 [3]: >6.1
- EC50 (Hepatitis C virus [6]): 16.5 µM
- inhibition at 50 µM (Hepatitis C virus [8]): 79%
- inhibition at 50 µM (Hepatitis C virus [9]): 70%
- inhibition (Hepacivirus hominis): inactive
- CC50 at 42 h [10]: > 200 µM

SMILES: O=C(N/N=C/c1ccc(C(F)(F)F)cc1)c1cc(-c2ccc(F)cc2F)ccc1O
- inhibition at 50 µM (Hepatitis C virus [8]): 86%
- inhibition at 50 µM (Hepatitis C virus [9]): 99%
- inhibition (Hepacivirus hominis): 12%
- CC50 at 42 h [10]: < 50 µM

SMILES: N#Cc1ccc(/C=N/NC(=O)c2cc(-c3ccc(F)cc3F)ccc2O)cc1
- Ratio CC50/EC50 [3]: >16.9
- EC50 (Hepatitis C virus [6]): 11.8 µM
- inhibition at 50 µM (Hepatitis C virus [8]): 77%
- inhibition at 50 µM (Hepatitis C virus [9]): 82%
- inhibition (Hepacivirus hominis): inactive
- CC50 at 42 h [10]: > 200 µM

SMILES: O=C(N/N=C/c1ccccc1Cl)c1cc(-c2ccc(F)cc2F)ccc1O
- inhibition at 50 µM (Hepatitis C virus [8]): 90%
- inhibition at 50 µM (Hepatitis C virus [9]): 78%
- inhibition (Hepacivirus hominis): 7%
- CC50 at 42 h [10]: < 50 µM

SMILES: O=C(O)c1cc(-c2ccc(F)cc2F)ccc1O [DIFLUNISAL]
- IC50 ([2]; huh-7): Not Active
- Activity (Huh-7 [4]): inactive
- IC50 [5]: 29.8 µM
- IC50 ([7]; snu-475): Not Active
- Activity (Huh-7 [11]): inactive
- IC50 (HepG2; hepg2): Not Active
- IC50 [12]: 51.7 µM
- IC50 ([14]; hep 3b2): Not Active

— ChEMBL document CHEMBL3763025, “Synthesis of novel diflunisal hydrazide-hydrazones as anti-hepatitis C virus agents and hepatocellular carcinoma inhibitors” (Eur J Med Chem, 2016)
